According to ChEMBL document CHEMBL1938298, “Synthesis and characterization of [¹²⁵I]2-iodo N-[(S)-{(S)-1-methylpiperidin-2-yl}(phenyl)methyl]3-trifluoromethyl-benzamide as novel imaging probe for glycine transporter 1” (Bioorg Med Chem, 2011):
Activity calls are given as the source filed them. No cut-off for these calls is given here.

How the values were obtained:
[1] = target: T1, Sodium- and chloride-dependent glycine transporter 1 (Rattus norvegicus) (UniProt P28572); experiment: Binding affinity to GlyT1 in rat brain cerebellum at 0.03 to 0.04 nM preincubated for 20 mins in binding buffer before compound addition measured after 30 mins by autoradiography in presence of GlyT1 inhibitor N-Me-SSR504734 relative to control; assay type: tissue-based; settings: tested as the 125I-labelled form
T1 sequence (whole entry): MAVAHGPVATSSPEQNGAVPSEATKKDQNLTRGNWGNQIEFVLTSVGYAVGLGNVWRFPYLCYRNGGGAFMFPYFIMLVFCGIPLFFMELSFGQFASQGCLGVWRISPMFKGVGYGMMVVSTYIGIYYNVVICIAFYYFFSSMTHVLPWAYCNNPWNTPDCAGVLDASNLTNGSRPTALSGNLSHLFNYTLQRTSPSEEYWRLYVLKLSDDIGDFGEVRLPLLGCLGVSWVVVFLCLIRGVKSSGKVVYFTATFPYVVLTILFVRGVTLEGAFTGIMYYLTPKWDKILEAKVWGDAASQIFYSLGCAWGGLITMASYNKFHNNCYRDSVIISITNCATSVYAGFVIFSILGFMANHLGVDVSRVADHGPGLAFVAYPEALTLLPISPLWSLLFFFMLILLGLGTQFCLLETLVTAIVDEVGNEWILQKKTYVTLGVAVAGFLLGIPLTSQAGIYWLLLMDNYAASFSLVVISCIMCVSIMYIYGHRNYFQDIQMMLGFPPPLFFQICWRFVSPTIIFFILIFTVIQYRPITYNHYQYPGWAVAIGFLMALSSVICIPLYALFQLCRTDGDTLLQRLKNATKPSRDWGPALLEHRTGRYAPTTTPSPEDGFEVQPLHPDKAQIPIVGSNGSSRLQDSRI
How it was run: (§1)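 Rat brain sagittal sections (20 µm) preincubated 20 min at 25 °C in Tris-HCl buffer pH 7.5 (NaCl, KCl, MgCl2, CaCl2), then 30 min at 25 °C with [125I] tracer (100 kBq, 0.03–0.04 nM) plus competitor (10 µM; glycine 1 or 10 mM). Cold washes, imaging plate 3 days, ROI PSL minus background per mm². % control from ≥triplicate slices, three rats.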

Mus musculus [2] = experiment: In vivo binding affinity to GlyT1 in ddY mouse brain striatum at 33.3 kBq, iv after 30 mins in presence of N-Me-SSR504734 2 mg/kg, iv administered 15 mins prior to compound administration relative to control; assay type: functional, organism-based; parameters: dose 2 mg/kg; settings: tested as the 125I-labelled form
Mus musculus [3] = experiment: In vivo binding affinity to GlyT1 in ddY mouse brain thalamus at 33.3 kBq, iv after 60 mins in presence of SSR504734 2 mg/kg, iv administered 15 mins prior to compound administration relative to control; assay type: functional, organism-based; parameters: dose 2 mg/kg; settings: tested as the 125I-labelled form
[4] = target: T2, Sodium- and chloride-dependent glycine transporter 1 (Homo sapiens, UniProt P48067); experiment: Inhibition of GlyT1 in human JAR cells assessed as inhibition of [3H]glycine uptake preincubated for 1 mins measured after 2 hrs by liquid scintillation counting; assay type: cell-based
T2 sequence (P48067 whole entry): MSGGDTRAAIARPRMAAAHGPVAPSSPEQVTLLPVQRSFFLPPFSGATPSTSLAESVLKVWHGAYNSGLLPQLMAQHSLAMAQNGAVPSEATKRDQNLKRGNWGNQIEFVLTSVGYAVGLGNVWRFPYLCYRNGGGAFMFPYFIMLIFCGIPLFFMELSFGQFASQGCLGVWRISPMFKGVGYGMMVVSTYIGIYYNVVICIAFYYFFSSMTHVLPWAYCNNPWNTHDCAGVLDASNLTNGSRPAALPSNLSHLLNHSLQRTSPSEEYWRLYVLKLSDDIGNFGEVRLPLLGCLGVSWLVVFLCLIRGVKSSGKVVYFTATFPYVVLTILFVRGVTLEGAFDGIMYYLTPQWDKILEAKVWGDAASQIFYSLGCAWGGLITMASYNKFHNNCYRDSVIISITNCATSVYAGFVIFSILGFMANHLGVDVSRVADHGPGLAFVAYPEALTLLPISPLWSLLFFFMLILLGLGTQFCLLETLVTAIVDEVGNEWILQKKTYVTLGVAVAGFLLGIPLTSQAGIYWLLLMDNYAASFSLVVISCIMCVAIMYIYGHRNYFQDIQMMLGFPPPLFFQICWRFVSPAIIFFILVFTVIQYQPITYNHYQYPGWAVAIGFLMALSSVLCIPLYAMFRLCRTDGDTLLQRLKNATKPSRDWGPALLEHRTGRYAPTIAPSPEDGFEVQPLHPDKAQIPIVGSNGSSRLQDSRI
How it was run: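 [3H]glycine (final 10 µM) was added for 2 h at room temperature; nonspecific uptake was defined with 10 mM glycine. Cells were lysed in NaOH and counted by liquid scintillation. IC50 values are from at least three measurements, mean ± SEM.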

[5] = target: T1, Sodium- and chloride-dependent glycine transporter 1 (Rattus norvegicus); experiment: Binding affinity to GlyT1 in rat brain cerebral cortex at 0.03 to 0.04 nM preincubated for 20 mins in binding buffer before compound addition measured after 30 mins by autoradiography in presence of 0.01 mM GlyT1 inhibitor HPCP relative to control; assay type: tissue-based; settings: tested as the 125I-labelled form; how it was run: as §1
[6] = target: T1, Sodium- and chloride-dependent glycine transporter 1 (Rattus norvegicus); experiment: Binding affinity to GlyT1 in rat brain hippocampus at 0.03 to 0.04 nM preincubated for 20 mins in binding buffer before compound addition measured after 30 mins by autoradiography in presence of 0.01 mM GlyT2 inhibitor ORG25543 relative to control; assay type: tissue-based; settings: tested as the 125I-labelled form; how it was run: as §1
[7] = target: T1, Sodium- and chloride-dependent glycine transporter 1 (Rattus norvegicus); experiment: Binding affinity to GlyT1 in rat brain thalamus at 0.03 to 0.04 nM preincubated for 20 mins in binding buffer before compound addition measured after 30 mins by autoradiography in presence of 0.01 mM GlyT1 inhibitor HPCP relative to control; assay type: tissue-based; settings: tested as the 125I-labelled form
Intestine = experiment: Drug uptake in ddY mouse intestine at 11.1 kBq, iv after 60 min by gamma counting; assay type: ADME, organism-based; settings: in vivo, 1 h
How it was run: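 Male ddY mice (6 weeks, 30–35 g) received about 11.1 kBq [125I]tracer in 0.1 mL i.v. via tail vein. Killed at set times, organs dissected and weighed, radioactivity gamma counted. Reported as % injected dose/g tissue, mean ± SD, n = 5–6.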

Nucleic Acid = experiment: Ratio of drug level in brain to blood in ddY mouse at 11.1 kBq, iv after 15 min by gamma counting; assay type: ADME, organism-based
Liver = experiment: Drug uptake in ddY mouse liver at 11.1 kBq, iv after 30 min by gamma counting; assay type: ADME, organism-based; settings: in vivo, 0.5 h
How it was run: (§2)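 Male ddY mice (6 weeks, 30–35 g) were given about 11.1 kBq of [125I]tracer in 0.1 mL i.v. via the tail vein. At each time point the animals were killed and organs dissected, weighed and gamma-counted. Uptake is expressed as % injected dose per gram of tissue, mean ± SD, n = 5–6.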

Mus musculus [8] = experiment: In vivo binding affinity to GlyT1 in ddY mouse brain thalamus at 33.3 kBq, iv after 30 mins in presence of nonradioactive compound 2 mg/kg, iv administered 15 mins prior to compound administration relative to control; assay type: functional
Lung = experiment: Drug uptake in ddY mouse lung at 11.1 kBq, iv after 5 min by gamma counting; assay type: ADME, organism-based; settings: in vivo; how it was run: as §2

SMILES | Activity [1] | Activity (Mus musculus [2]) | Activity (Mus musculus [3]) | IC50 [4] | Activity [5] | Activity [6] | Activity [7] | Drug uptake (Intestine) | Ratio (Nucleic Acid) | Drug uptake (Liver) | Activity (Mus musculus [8]) | Drug uptake (Lung)
CN1CCCC[C@H]1[C@@H](NC(=O)c1cccc(C(F)(F)F)c1I)c1ccccc1 | 28.9% | Active | inactive | 2.35 nM | 31% | 105% | 22.5% |  |  |  |  | 
CN1CCCC[C@H]1[C@@H](NC(=O)c1cccc(C(F)(F)F)c1[125I])c1ccccc1 |  |  |  |  |  |  |  | 9.59 % ID/g | 2.42 | 14.74 % ID/g | 45% | 19.3 % ID/g
